Results as given in ChEMBL document CHEMBL1141523, “A new Heck reaction modification using ketone Mannich bases as enone precursors: parallel synthesis of anti-leishmanial chalcones” (Bioorg Med Chem Lett, 2008).

Tests used:
Leishmania donovani [1] = experiment: Antileishmanial activity against axenic Leishmania donovani amastigotes at 15 uM by Alamar Blue assay; format: functional
Method in brief: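 L. donovani axenic amastigotes (5.0 × 10^5 cells/ml) were added to an equal volume of compound made up at twice the final concentration in complete amastigote medium with 1% DMSO, giving a 15 µM single-concentration screen. Plates were incubated 24 h at 37 °C in 5% CO2, then alamarBlue was added for 24 h more. Fluorescence was read at ex 544 nm, em 590 nm. Medium ± DMSO served as 0% inhibition, with triplicate wells.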

Leishmania donovani [2] = experiment: Antileishmanial activity against axenic Leishmania donovani amastigotes at 1 uM by Alamar Blue assay; format: functional
Leishmania donovani [3] = experiment: Antileishmanial activity against axenic Leishmania donovani amastigotes by Alamar Blue assay; format: functional, organism-based
Method in brief: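 Dose-response GI50 (50% growth inhibition) was run on axenic L. donovani amastigotes (5.0 × 10^5 cells/ml) mixed 1:1 with compound at twice the final concentration in amastigote medium with 1% DMSO. Incubation was 24 h at 37 °C in 5% CO2, plus 24 h with alamarBlue, then fluorescence at 544/590 nm. Medium ± DMSO was taken as 0% inhibition. Triplicate wells were used, with duplicate or single experiments ± standard error.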

THP-1 = experiment: Cytotoxicity against human THP1 cells at 1 uM after 48 hrs by Alamar Blue assay; format: cell-based; conditions: thp-1, 48 h
Method in brief: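 THP-1 macrophages in complete RPMI-1640 (8 × 10^5 cells/ml) were added to an equal volume of compound, stated as 2 µM in complete medium with 1% DMSO. Triplicate wells were incubated 48 h at 37 °C in 5% CO2. AlamarBlue was then added for 3 h and fluorescence was read. Medium with and without DMSO served as 0% inhibition controls.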

Structure (SMILES)	inhibition at 15 µM (Leishmania donovani [1])	inhibition at 1 µM (Leishmania donovani [2])	GI50 (Leishmania donovani [3])	Activity (THP-1)	IC50 (Leishmania donovani [3]; in the assay text read “by tetrazolium dye-based assay” for “by Alamar Blue assay”)
COc1ccc(C(=O)/C=C/c2ccc(NC(C)=O)cc2)cc1	54.7%				
C[C@@H]1[C@H](O)[C@@H](C)/C=C/C=C/C=C/C=C/C=C/C=C/C=C/[C@H](O[C@@H]2O[C@H](C)[C@@H](O)[C@H](N)[C@@H]2O)C[C@@H]2O[C@](O)(C[C@@H](O)C[C@@H](O)[C@H](O)CC[C@@H](O)C[C@@H](O)CC(=O)O[C@H]1C)C[C@H](O)[C@H]2C(=O)O [AMPHOTERICIN B]	99%	> 90%			
O=C(/C=C/c1ccc(NC(=O)c2ccccc2)cc1)c1ccc(Cl)cc1	59.8%				
O=C(Nc1ccc(/C=C/C(=O)c2cccs2)cc1)c1ccccc1	95.3%		5.5 µM	6%	
O=C(/C=C/c1ccc(NC(=O)c2ccccc2)cc1)c1ccccc1	91.6%		7.6 µM	37%	
O=C(/C=C/c1ccc(Oc2ccccc2)nc1)c1ccccc1	63.7%				
COc1ccc(C(=O)/C=C/c2ccc(Oc3ccccc3)nc2)cc1	42%				
CC(=O)c1ccc(/C=C/C(=O)c2ccccc2)cc1	93.6%		5.6 µM	45.7%	
COc1ccc(C(=O)/C=C/c2cccc3ccccc23)cc1	51%				> 200 µM
O=C(Nc1ccc(/C=C/C(=O)c2ccco2)cc1)c1ccccc1	92.4%		6 µM	0%	
COc1ccc(C(=O)/C=C/c2ccc(NC(=O)c3ccccc3)cc2)cc1	2.1%				
O=C(/C=C/c1ccc(NC(=O)c2ccccc2)cc1)c1cccnc1	98.7%		2.5 µM	0%	
